Measurements published in ChEMBL document CHEMBL1212914, “A novel water-soluble gossypol derivative increases chemotherapeutic sensitivity and promotes growth inhibition in colon cancer” (J Med Chem, 2010).
Active and inactive are the calls of the source. The calls are words filed in the database; no cut-off is given here.

Key:
[1] = test system: CT26; assay: Cytotoxicity against mouse CT26 cells after 72 hrs by MTT assay; assay type: functional, cell-based; conditions: Mus musculus, CT26, 72 h
Summary of the method: (§1)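 Compounds dissolved in DMSO; cells seeded at 5 × 10^3 per well and treated after adherence with a range of concentrations for 72 h, with DMSO as negative control. MTT was added for 4 h at 37 °C in the dark, formazan dissolved in DMSO, and absorbance read. IC50 (μM) was calculated as the mean of three independent experiments.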

[2] = test system: MCF7; assay: Cytotoxicity against human MCF7 cells after 72 hrs by MTT assay; assay type: functional, cell-based; conditions: Homo sapiens, MCF7, 72 h; summary of the method: as §1
[3] = test system: MDA-MB-435; assay: Cytotoxicity against human MDA-MB-435 cells after 72 hrs by MTT assay; assay type: functional, cell-based; conditions: Homo sapiens, MDA-MB-435, 72 h; summary of the method: as §1
[4] = test system: HCT-116; assay: Cytotoxicity against human HCT116 cells after 72 hrs by MTT assay; assay type: functional, cell-based; conditions: Homo sapiens, HCT-116, 72 h; summary of the method: as §1
[5] = test system: SW-620; assay: Cytotoxicity against human SW620 cells after 72 hrs by MTT assay; assay type: functional, cell-based; conditions: Homo sapiens, SW-620, 72 h; summary of the method: as §1
[6] = test system: PC-3; assay: Cytotoxicity against human PC3 cells after 72 hrs by MTT assay; assay type: functional, cell-based; conditions: Homo sapiens, PC-3, 72 h; summary of the method: as §1
[7] = test system: A549; assay: Cytotoxicity against human A549 cells after 72 hrs by MTT assay; assay type: functional, cell-based; conditions: A549, 72 h; summary of the method: as §1
[8] = test system: B16-F10; assay: Cytotoxicity against mouse B16F10 cells after 72 hrs by MTT assay; assay type: functional, cell-based; conditions: Mus musculus, B16-F10, 72 h; summary of the method: as §1
[9] = test system: 4T1; assay: Cytotoxicity against mouse 4T1 cells after 72 hrs by MTT assay; assay type: functional, cell-based; conditions: Mus musculus, 4T1, 72 h; summary of the method: as §1
[10] = test system: MCF-7 (Homo sapiens); assay: Cytotoxicity against human MCF-7 cells after 72 hrs by MTT assay; conditions: MCF-7, 72 h
[11] = test system: CT26; assay: Induction of apoptosis in mouse CT26 cells assessed as inhibition of Bcl-2-Bax interaction at 20 uM after 24 hrs by immunoprecipitation analysis; assay type: functional, cell-based
Summary of the method: (§2)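 CT26 cells were treated for 24 h, with DMSO as control, then lysed in Triton X-100 buffer for 30 min at 4 °C. Lysates were immunoprecipitated overnight at 4 °C with anti-Bcl-2 or anti-Bcl-xL antibody plus protein A-agarose. Eluates were western-blotted for Bax (Bcl-2 pulldown) or Bim (Bcl-xL pulldown).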

[12] = test system: CT26; assay: Cytotoxicity against mouse CT26 cells at 5 to 10 uM after 24 hrs by […]; assay type: functional, cell-based
Summary of the method: (§3)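 CT26 cells were seeded at 2 × 10^3 per well and, after adherence, exposed to 2, 5, 10 or 20 μM for up to 120 h. Viability was read with a Cell Titer 96 Aqueous One Solution proliferation kit rather than MTT.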

[13] = test system: Mus musculus; assay: Toxicity in BALB/c mouse assessed as weight loss at 120 umol/kg, po administered daily once for 12 days; assay type: organism-based; conditions: in vivo, 288 h
Summary of the method: (§4)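 Male BALB/c mice aged 6-8 weeks, n = 6 per group, received 120 μmol/kg by gavage once daily for 12 days in 10% ethanol, with 10% ethanol alone as the control. Survival was followed over time, and mice were weighed at day 12 and then sacrificed. Small intestine was paraffin-embedded, cut into 5 μm sections, H&E-stained and examined by light microscopy. Student's t test was used.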

[14] = test system: CT26; assay: Cytotoxicity against mouse CT26 cells assessed as cell viability at 20 uM after 48 hrs […]; assay type: functional; conditions: CT26, 48 h, read-out: Activity; summary of the method: as §3
[15] = test system: CT26; assay: Induction of apoptosis in mouse CT26 cells after 24 to 72 hrs by TUNEL assay; assay type: functional, cell-based
Summary of the method: (§5)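 After treatment at various concentrations and times, CT26 cells were PBS-washed and fixed in 4% paraformaldehyde for 1 h at room temperature. They were permeabilized for 2 min on ice, then incubated with TUNEL reaction mixture for 1 h at 37 °C in the dark and counterstained with DAPI. TUNEL-positive cells were counted by fluorescence microscopy in five random fields and averaged; DMSO served as control.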

[16] = test system: Serum; assay: Metabolic stability of the compound in human serum after 30 mins; assay type: ADME, cell-free; conditions: 0.5 h
Summary of the method: (§6)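 The compound was incubated for 30 min in PBS (pH 7.2-7.4) or in human or mouse serum, and the amount remaining was analyzed by HPLC.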

[17] = test system: CT26; assay: Induction of apoptosis in mouse CT26 cells assessed as inhibition of Bcl-xL-Bim interaction at 20 uM after 24 hrs by immunoprecipitation analysis; assay type: functional, cell-based; summary of the method: as §2
[18] = test system: CT26; assay: Cytotoxicity against mouse CT26 cells assessed as cell viability at 20 uM after 24 hrs by […]; assay type: functional; conditions: CT26, 24 h, read-out: Activity; summary of the method: as §3
[19] = test system: CT26; assay: Induction of apoptosis in mouse CT26 cells assessed as reduction of Bcl-2 mRNA level at 10 uM after 24 hrs by RT-PCR analysis; assay type: functional, cell-based
[20] = Chemical stability of the compound in phosphate buffered saline at pH 7.2 to 7.4 after 30 mins; assay type: physicochemical; conditions: buffer, pH 7.2, 0.5 h; summary of the method: as §6
[21] = Solubility of the compound in 100 gram of water; assay type: physicochemical; conditions: buffer
Summary of the method: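 Water solubility was measured at 37 °C as the mass of compound dissolving in 100 g of H2O.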

[22] = test system: CT26; assay: Antitumor activity against mouse CT26 cells xenografted in BALB/c mouse assessed as decrease of tumor volume at 10 umol/kg, po for 12 consecutive days; assay type: functional, organism-based
Summary of the method: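 Male BALB/c mice (6-8 weeks) received 5 × 10^5 CT26 cells subcutaneously in the right flank. At 60 mm3, tumor-bearing mice were randomized (n = 4 per group) and dosed by gavage at 10 μmol/kg daily for 12 days in 10% ethanol, with vehicle as control. Tumors were measured every 2 days by caliper; volume = length × width × width × π/6.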

[23] = test system: CT26; assay: Induction of apoptosis in mouse CT26 cells at 5 to 10 uM by TUNEL assay; assay type: functional, cell-based; conditions: TDE = time-dependent effect; summary of the method: as §5
[24] = test system: Serum; assay: Metabolic stability of the compound in mouse serum after 30 mins; assay type: ADME, cell-free; conditions: 0.5 h; summary of the method: as §6
[25] = test system: CT26; assay: Induction of apoptosis in mouse CT26 cells assessed as reduction of Bcl-xL mRNA level at 10 uM after 24 hrs by RT-PCR analysis; assay type: functional, cell-based
[26] = test system: CT26; assay: Induction of apoptosis in mouse CT26 cells assessed as reduction of Bcl-2 protein level at 5 to 10 uM after 24 hrs by immunoblotting; assay type: functional, cell-based
Summary of the method: (§7)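 CT26 cells were exposed to 5 or 10 μM for the indicated times, with DMSO as control. Lysates were run on 10% SDS-PAGE and transferred to nitrocellulose. Blots were probed overnight at 4 °C for Bcl-2 and Bcl-xL, with β-actin as loading control, and detected by HRP chemiluminescence. Experiments were repeated three times.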

[27] = test system: CT26; assay: Cytotoxicity against mouse CT26 cells at 2 to 20 uM by […]; assay type: functional, cell-based; conditions: TDE = time-dependent effect; summary of the method: as §3
[28] = test system: CT26; assay: Cytotoxicity against mouse CT26 cells assessed as cell viability at 2 uM after 120 hrs by […]; assay type: functional; conditions: CT26, 120 h, read-out: Activity; summary of the method: as §3
[29] = test system: CT26; assay: Cytotoxicity against mouse CT26 cells assessed as complete cell death at 20 uM after 72 hrs by […]; assay type: functional, cell-based; summary of the method: as §3
[30] = test system: CT26; assay: Induction of apoptosis in mouse CT26 cells assessed as reduction of Bcl-xL protein level at 5 to 10 uM after 24 hrs by immunoblotting; assay type: functional, cell-based; summary of the method: as §7
[31] = test system: Mus musculus; assay: Toxicity in BALB/c mouse assessed as induction of small intestine damage at 120 umol/kg, po administered daily once for 12 days; assay type: organism-based; conditions: in vivo, 288 h; summary of the method: as §4

## CC/C(C)=C(\NCc1c(O)c(O)c(C(C)C)c2cc(C)c(-c3c(C)cc4c(C(C)C)c(O)c(O)c(CN/C(C(=O)O)=C(/C)CC)c4c3O)c(O)c12)C(=O)O
[1]
  IC50: 11.9 µM
[2]
  IC50: 25.8 µM
[3]
  IC50: > 40 µM
[4]
  IC50: 23.4 µM
[5]
  IC50: 11.8 µM
[6]
  IC50: > 40 µM
[7]
  IC50: 13.2 µM
[8]
  IC50: 20.1 µM
[9]
  IC50: > 40 µM

## Cc1cc2c(C(C)C)c(O)c(O)c(/C=N/[C@@H](Cc3ccccc3)C(=O)O)c2c(O)c1-c1c(C)cc2c(C(C)C)c(O)c(O)c(/C=N/[C@@H](Cc3ccccc3)C(=O)O)c2c1O
[1]
  IC50: 7.36 µM
[2]
  IC50: > 40 µM
[3]
  IC50: > 40 µM
[4]
  IC50: > 40 µM
[10]
  IC50: > 40 µM
[6]
  IC50: 28.4 µM
[7]
  IC50: 5.38 µM
[8]
  IC50: 22.4 µM
[9]
  IC50: > 40 µM

## CC1=C(C2=C(C)C(=O)c3c(c(/C=N/[C@@H]4C(=O)N5[C@@H]4SC(C)(C)[C@@H]5C(=O)[O-])c(O)c(O)c3C(C)C)C2=O)C(=O)c2c(/C=N/[C@@H]3C(=O)N4[C@@H]3SC(C)(C)[C@@H]4C(=O)[O-])c(O)c(O)c(C(C)C)c2C1=O.[Na+].[Na+]
[11]
  Activity: Active
[12]
  Activity: Active
[13]
  Activity: Non-toxic
[14]
  viability at 20 µM: 60%
[15]
  Activity: Dose-dependent effect
[16]
  Stability: Stable
[17]
  Activity: Active
[18]
  viability at 20 µM: 80%
[19]
  Activity: inactive
[20]
  Stability: Stable
[1]
  IC50: 6.59 µM
[2]
  IC50: 29.1 µM
[3]
  IC50: > 40 µM
[4]
  IC50: 17.4 µM
[21]
  solubility: 9.25 g
[22]
  Activity: Active
[5]
  IC50: 6.56 µM
[23]
  Activity: tde
[24]
  Stability: Stable
[25]
  Activity: inactive
[26]
  Activity: Active
[27]
  Activity: tde
[6]
  IC50: 29.5 µM
[28]
  viability at 2 µM: > 90%
[7]
  IC50: 8.77 µM
[29]
  Activity: Active
[30]
  Activity: Active
[8]
  IC50: 11.1 µM
[9]
  IC50: 28.2 µM
[31]
  Activity: Non-toxic

## CCC(C)[C@H](/N=C/c1c(O)c(O)c(C(C)C)c2cc(C)c(-c3c(C)cc4c(C(C)C)c(O)c(O)c(/C=N/[C@H](C(=O)O)C(C)CC)c4c3O)c(O)c12)C(=O)O (some centres not stated)
[1]
  IC50: 18.4 µM
[2]
  IC50: 28.5 µM
[3]
  IC50: > 40 µM
[4]
  IC50: 34.9 µM
[5]
  IC50: 22.6 µM
[6]
  IC50: > 40 µM
[7]
  IC50: 14.8 µM
[8]
  IC50: 19.9 µM
[9]
  IC50: > 40 µM
